CTSL1 counter – counter-screen for PFM18AAP inhibitors: inhibitors of F. hepatica cathepsin L1; AID 1906; hit rate 0.49% among 300,000; recombinant F. hepatica cathepsin L1, Z-Leu-Arg-MCA fluorescence; inhibition, % at 5.96 µM;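 active = inhibition above the mean of all tested compounds plus 3 SD, set per screening campaign, cut at about 17% in these data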
PAD4 FP inh – blocks human protein arginine deiminase 4. Q9UM07. recombinant PAD4, RCA probe fluorescence polarization. inhibition, % at 6.36 µM. hit rate 0.41% among 330,000. AID 485272;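 active = percent inhibition above a cutoff equal to the mean of all tested compounds plus 3 SD, cut at about 15% in these data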
GSTO1 inh – counter-screen for RBBP9 inhibitors: inhibitors of human GSTO1; P78417; recombinant GSTO1, activity-based probe fluorescence polarization; inhibition, % at 5.96 µM; hit rate 1.1% among 300,000;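 active = inhibition above the campaign mean inhibition plus 3 SD, cut at about 35% in these data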
TDP2 absorb – blocks human TDP2 phosphodiesterase activity. inhibition, % at 12.8 µM. recombinant TDP2, T5PNP hydrolysis, p-nitrophenol absorbance 415 nm. AID 720702. hit rate 0.34% among 370,000;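 active = inhibition above the mean of all tested compounds plus 3 SD, set per campaign, cut at about 25% in these data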
Target sequence (O95551 whole entry, looked up): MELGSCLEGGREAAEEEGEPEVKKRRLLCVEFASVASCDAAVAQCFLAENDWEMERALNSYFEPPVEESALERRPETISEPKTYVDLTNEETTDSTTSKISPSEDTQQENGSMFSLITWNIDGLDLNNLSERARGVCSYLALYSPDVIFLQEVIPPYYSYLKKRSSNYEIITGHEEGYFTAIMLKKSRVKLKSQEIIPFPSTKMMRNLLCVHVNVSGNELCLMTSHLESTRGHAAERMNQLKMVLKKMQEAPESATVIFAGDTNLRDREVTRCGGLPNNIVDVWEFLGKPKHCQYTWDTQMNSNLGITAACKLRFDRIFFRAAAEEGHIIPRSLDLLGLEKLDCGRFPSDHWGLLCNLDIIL
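Assay system: Recombinant human TDP2 | Quantity: 120 nM TDP2 per well | Incubation: 2 h at 37 °C | Signal: Epi absorbance | Evaluation: Percent inhibition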
Apaf1 inhib – blocks human Apaf-1 apoptosome activity; AID 489030; hit rate 0.71% among 330,000; reconstituted apoptosome caspase-3 activity, DEVD-Rh110 fluorescence; inhibition, % at 20 µM; O14727; active = inhibition of at least 40% at 20 µM
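Assay system: Apoptosome proteins | Medium: pH 7.5 Hepes buffer with CHAPS, BSA, DTT | Also added: Cytochrome c and DEVD-Rh110 substrate | Times: 30 min plus 50 min, RT | Detection: Rhodamine 110 fluorescence at Ex 480/Em 540 nm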
TDP2 confirm – confirmation of human TDP2 inhibitors; shares compounds with TDP2 absorb; recombinant human TDP2, absorbance read-out; inhibition, % at 12.8 µM; hit rate 22% among 1,100; AID 743263; in the data active = inhibition above about 25%
Numbers stand for hits; – = inactive; · = no result shown. Hits are enriched below; roughly 1.8% of the tested compounds scored in any of these assays.

SMILES	CTSL1 counter	PAD4 FP inh	GSTO1 inh	TDP2 absorb	Apaf1 inhib	TDP2 confirm
O=C1C(=C(I)I)c2ccccc2-c2ccccc21	·	·	·	98	·	88
Cc1ccc(C(=O)O)cc1NC(=S)NCCc1ccccc1	–	–	–	–	–	·
CC(c1nc2scc(-c3ccccc3)c2c(=O)[nH]1)N1CCN(CC(=O)NC2CC2)CC1 (stereo not given)	·	·	·	32	–	–
COc1cccc(-n2c(=O)c3ccccc3n3c(=S)[nH]nc23)c1	–	–	–	69	–	–
c1cc(-c2nnc3n2N=C(c2ccc4c(c2)OCO4)CS3)ccn1	·	·	·	–	·	·
Cc1nc2ccccc2c(=O)n1/N=C/c1ccc(O)cc1O	–	–	–	–	–	·
COc1cc(C(C)=O)ccc1OCC(O)CN1CCN(c2ccccn2)CC1 (stereo not given)	–	–	–	26	–	–
N#Cc1cc2cc3c(cc2nc1N1CCCCC1)OCCO3	–	–	–	–	–	·
O=C(c1ccc2c(c1)OCO2)[C@@H]1[C@@H]2C(=O)N(C3CCCCC3)C(=O)[C@@H]2C2c3ccccc3C=CN21 (stereo not given in full)	·	·	·	–	·	·
CCOC(=O)c1n[nH]n(-c2cc(Cl)cc(Cl)c2)c1=O	–	–	–	–	–	·
COC(=O)CN1C(=O)C2(C(C#N)=C(N)Oc3n[nH]c(-c4cccs4)c32)c2ccccc21 (stereo not given)	–	–	–	–	–	·
N/C(=N\OC(=O)c1ccc(Cl)cc1Cl)c1ccccc1	–	–	–	–	–	·
CC(C)C[C@H](NC1(C(=O)NC2CCCCC2)CCCCC1)C(=O)NCC(c1ccccc1)c1ccccc1	·	·	·	–	·	·
CN(CCOc1ccccc1)CC(=O)Nc1ccc(S(=O)(=O)N2CCCC2)cc1	–	–	–	30.0	–	–
COc1cccc(/C=C2\SC(=S)N(CC(=O)N(C)C3CCS(=O)(=O)C3)C2=O)c1 (stereo not given)	–	–	–	30	–	–
CN1CCN(CCOCCOc2ccc(Br)cc2Cl)CC1	–	–	–	29.2	–	–
COC(=O)[C@H]1C[C@@]2(n3ccc4ccccc43)c3ccccc3N(S(=O)(=O)c3ccccc3)[C@H]2N1	·	·	·	–	·	·
COc1ccc(N2CCN(CC(=O)N3c4ccccc4CC3C)CC2)cc1 (stereo not given)	–	–	–	26	–	–
CCOc1ccc2nc(SCC(=O)NCC3CCCO3)c(C#N)cc2c1 (stereo not given)	–	–	–	27.4	–	–
COc1ccc(NC(=O)N(C)C[C@H]2OCc3cn(nn3)CCCC(=O)N([C@H](C)CO)C[C@@H]2C)cc1	·	·	·	–	·	·
COc1cccc(N2CC(NS(=O)(=O)c3cccnc3)CC2=O)c1 (stereo not given)	–	–	–	29	–	–
OC[C@@H](O)[C@@H](O)[C@H](O)[C@@H](O)CO	–	–	–	–	–	·
CCOC(=O)CSc1nc2ccccc2n2c(C)nnc12	–	–	–	–	–	·
COCC(=O)N[C@H]1C[C@@H]2O[C@H](CO)CC[C@@H]2O[C@@H]1CCc1ccc(-c2ccccc2)cc1	·	·	·	–	·	·
COc1ccccc1OCCn1cc(/C=C(\C#N)C(=O)NCc2ccco2)c2ccccc21	–	–	–	103.0	–	–
SMILES	CTSL1 counter	PAD4 FP inh	GSTO1 inh	TDP2 absorb	Apaf1 inhib	TDP2 confirm
CCc1ccc(OCCOCCN2CCN(C)CC2)cc1	–	–	–	31.6	–	–
Cc1cc2c(cc1C)C(c1cccc(F)c1)CC(=O)N2 (stereo not given)	·	·	·	–	–	·
C=CCN1[C@H](C)COc2cc(N3CCCC3)ccc2S1(=O)=O	·	·	·	–	·	·
COC(=O)C1=C(C)N(C)C(=NCc2ccc(C(F)(F)F)cc2)NC1c1cccc(Cl)c1 (stereo not given)	·	·	·	–	·	·
CC(=O)OC12CCCN(C1)/C(=C/c1cccc(Cl)c1)C2 (stereo not given)	·	·	·	–	·	·
COc1ccc(N2C(=O)CC(Nc3ccc(N4CCOCC4)cc3)C2=O)c(OC)c1 (stereo not given)	–	–	–	24.6	–	–
CC1=NN(c2ccccc2)C(=O)C1N=Nc1ccc(N)cc1 (stereo not given)	–	–	–	28.8	–	–
Cc1ccc(S(=O)(=O)Nc2ccc(O)c3ccccc23)c(C)c1	·	·	·	29	·	–
CCC(C(=O)Nc1ccccc1N1CCCC1)c1cccc(Cl)c1 (stereo not given)	·	·	·	–	·	·
COc1cc(CN2CCN(Cc3cccc(OC)c3OC)CC2)cc(OC)c1	–	–	–	25.8	–	–

Source: PubChem (several laboratories)
